Measurements as given in ChEMBL document CHEMBL1955834, “Disparate SAR data of griseofulvin analogues for the dermatophytes Trichophyton mentagrophytes, T. rubrum, and MDA-MB-231 cancer cells” (J Med Chem, 2012).
pIC50: −log10 of the molar value. Calls of active or inactive are those of the source. The rule behind the calls is not given here.

Columns and labels:
[1] = tested on: Trichophyton mentagrophytes; test: Antifungal activity against Trichophyton mentagrophytes IBT 2724 after 7 days by micro broth dilution method; assay type: functional, organism-based; conditions: IBT 2724, 168 h
Procedure, shortened: (§1)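 T. mentagrophytes IBT2724 was tested by broth microdilution using an 8-fold dilution series of 10 concentrations from 50 μM down to 0.4 μM, with 1% DMSO. The inoculum was prepared per CLSI M38-A2, adjusted to OD530 0.90–1.5 and diluted 50-fold in RPMI/MOPS at pH 7.00. Plates ran 7 days at 37 °C with an OD read-out. IC50 came from a variable-slope sigmoidal fit.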

[2] = tested on: HeLa; test: Cytotoxicity against human HeLa cells; assay type: functional, cell-based
[3] = Cytotoxicity against human SCC114 cells by phenotype-based spindle multipolarity assay; assay type: functional, cell-based
[4] = tested on: Trichophyton rubrum; test: Antifungal activity against Trichophyton rubrum IBT 29284 after 7 days by micro broth dilution method; assay type: functional, organism-based; conditions: IBT 29284, 168 h
Procedure, shortened: (§2)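 T. rubrum IBT29284 was tested by broth microdilution using a 4-fold dilution series of 10 concentrations from 50 μM down to 0.2 μM, with 1% DMSO. The inoculum followed CLSI M38-A2, set to OD530 0.90–1.5 and diluted 50-fold in RPMI/MOPS at pH 7.00. Incubation was 7 days at 37 °C, read by OD. IC50 came from a variable-slope sigmoidal fit.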

[5] = tested on: MDA-MB-231; test: Cytotoxicity against human MDA-MB-231 cells assessed as cell viability after 48 hrs by MTT assay; assay type: functional, cell-based; conditions: MDA-MB-231, 48 h
Procedure, shortened: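 MDA-MB-231 cells were grown in L-15 with 10% FCS at 37 °C and seeded at (2-3) × 10^4 per well. Exposure was 24 and/or 48 h, then MTT for at least 4 h, with absorbance read at 570/630 nm. Each condition had at least 3 replicates, reported as mean ± SD of a representative experiment repeated at least three times.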

[6] = tested on: V79; test: Cytotoxicity against Chinese hamster V79 cells; assay type: functional, cell-based; conditions: Cricetulus griseus
[7] = tested on: Trichophyton mentagrophytes; test: Antifungal activity against Trichophyton mentagrophytes IBT 2724 at 50 uM after 7 days by micro broth dilution method; assay type: functional; procedure, shortened: as §1
[8] = tested on: MDA-MB-231; test: Ratio of griseofulvin IC50 to compound IC50 for human MDA-MB-231 cells; assay type: functional
[9] = tested on: Trichophyton rubrum; test: Antifungal activity against Trichophyton rubrum IBT 29284 at 50 uM after 7 days by micro broth dilution method; assay type: functional; procedure, shortened: as §2
[10] = Drug degradation in phosphate buffered saline at pH 7.4 assessed as compound hydrolysis after 48 hrs; assay type: physicochemical; conditions: read-out: Drug degradation
Procedure, shortened: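 Oximes were held in PBS at pH 7.4 for 48 h, and hydrolysis to the parent ketones was monitored.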

| Structure (SMILES) | pIC50 [1] | pIC50 [2] | pIC50 [3] | pIC50 [4] | pIC50 [5] | pIC50 [6] | inhibition [7] | Ratio IC50 [8] | inhibition [9] | degraded at 48 h [10] |
| --- | --- | --- | --- | --- | --- | --- | --- | --- | --- | --- |
| COC1=CC(=O)C[C@@H](C)[C@]12Oc1c(Cl)c(OC)cc(OC)c1C2=O [GRISEOFULVIN] | 7.24 | 4.60 | 4.70 | 6.42 | 4.74 | 5.10 | – | – | – | – |
| COC(=O)C1=CC(=O)C=C(OC)[C@]12Oc1c(Cl)c(C)c(Cl)c(O)c1C2=O | – | – | – | – | 5.00 | – | inactive | 2 | inactive | – |
| COC1=C/C(=N\O)C[C@@H](C)[C@]12Oc1c(Cl)c(OC)cc(OC)c1C2=O | 6.72 | – | – | 5.89 | 4.92 | – | – | – | – | < 5% |
| CCCOC1=CC(=O)C[C@@H](C)[C@]12Oc1c(Cl)c(OC)cc(OC)c1C2=O | 7.30 | – | – | 6.21 | 4.80 | 6.15 | – | – | – | – |
| COc1cc(OC)c2c(c1Cl)O[C@]1(C2=O)C(OCc2ccccc2)=C/C(=N\O)C[C@H]1C | 6.52 | – | – | 5.10 | 5.85 | – | – | – | – | < 5% |
| COc1cc(OC)c2c(c1Cl)O[C@]1(C2=O)C(OCc2ccc(COC3=CC(=O)C[C@@H](C)[C@]34Oc3c(Cl)c(OC)cc(OC)c3C4=O)cc2)=CC(=O)C[C@H]1C | – | – | – | – | 5.07 | – | inactive | 2 | inactive | – |
